Calls of active or inactive are those of the source. No cut-off for these calls is given here.
Columns and labels:
T47D = assay: Antiproliferative activity against human T47D cells assessed as cell growth at 10 uM; assay type: functional; details: read-out: Activity
Outline: (§1)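 NCI 60 cell line panel, single dose (10^-5 M), run per the Developmental Therapeutics Program protocol (one dose mean graph). Each result is the growth percentage of treated cells relative to untreated control cells.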

SK-MEL-5 = assay: Antiproliferative activity against human SK-MEL-5 cells assessed as cell growth at 10 uM; assay type: functional; details: read-out: Activity
Outline: (§2)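 NCI 60 cell line panel, single-dose screen (10^-5 M) run by the developmental therapeutics program protocol. Results are given as growth percent of treated cells relative to untreated control cells for each line.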

LOX IMVI = assay: Antiproliferative activity against human LOXIMVI cells assessed as cell growth at 10 uM; assay type: functional; details: read-out: Activity; outline: as §2
UO-31 = assay: Antiproliferative activity against human UO31 cells assessed as cell growth at 10 uM; assay type: functional; details: read-out: Activity; outline: as §1
NCI-H23 = assay: Antiproliferative activity against human NCI-H23 cells assessed as cell growth at 10 uM; assay type: functional; details: read-out: Activity; outline: as §2
HOP-92 = assay: Antiproliferative activity against human HOP92 cells assessed as cell growth at 10 uM; assay type: functional; details: read-out: Activity; outline: as §2
COLO 205 = assay: Antiproliferative activity against human COLO205 cells assessed as cell growth at 10 uM; assay type: functional; details: read-out: Activity; outline: as §2
MOLT-4 = assay: Antiproliferative activity against human MOLT4 cells assessed as cell growth at 10 uM; assay type: functional; details: read-out: Activity; outline: as §2
CAKI-1 = assay: Antiproliferative activity against human Caki1 cells assessed as cell growth at 10 uM; assay type: functional; details: read-out: Activity; outline: as §2
[1] = Cytotoxicity against human H1299 cells at 100 uM after 48 hrs by MTT assay; assay type: functional; details: NCI-H1299, 48 h
Outline: (§3)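 H1299 non-small cell lung cancer cells were grown in RPMI 1640 with 10% FBS, penicillin and streptomycin at 37 °C under 5% CO2. About 2 × 10³ cells per well were seeded and left 24 h. Compounds were dissolved fresh in DMSO, diluted into complete medium and applied for 48 h. MTT was then added for 4 h at 37 °C, followed by lysis buffer (20% SDS, 50% DMF) for 16 h, and absorbance was read at 550 nm.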

U-251 = assay: Antiproliferative activity against human U251 cells assessed as cell growth at 10 uM; assay type: functional; details: read-out: Activity; outline: as §1
SF-295 = assay: Antiproliferative activity against human SF295 cells assessed as cell growth at 10 uM; assay type: functional; details: read-out: Activity; outline: as §2
HT-29 = assay: Antiproliferative activity against human HT-29 cells assessed as cell growth at 10 uM; assay type: functional; details: read-out: Activity; outline: as §2
SK-OV-3 = assay: Antiproliferative activity against human SKOV3 cells assessed as cell growth at 10 uM; assay type: functional; details: read-out: Activity; outline: as §2
[2] = Antiproliferative activity against human RPMI8266 cells assessed as cell growth at 10 uM; assay type: functional; details: read-out: Activity; outline: as §2
MCF7 = assay: Antiproliferative activity against human MCF7 cells assessed as cell growth at 10 uM; assay type: functional; details: read-out: Activity; outline: as §2
ACHN = assay: Antiproliferative activity against human ACHN cells assessed as cell growth at 10 uM; assay type: functional; details: read-out: Activity; outline: as §2
MDA-MB-435 = assay: Antiproliferative activity against human MDA-MB-435 cells assessed as cell growth at 10 uM; assay type: functional; details: read-out: Activity; outline: as §2
NCI-H460 = assay: Antiproliferative activity against human NCI-H460 cells assessed as cell growth at 10 uM; assay type: functional; details: read-out: Activity; outline: as §2
HCC 2998 = assay: Antiproliferative activity against human HCC2998 cells assessed as cell growth at 10 uM; assay type: functional; details: read-out: Activity; outline: as §2
NCI-H522 = assay: Antiproliferative activity against human NCI-H522 cells assessed as cell growth at 10 uM; assay type: functional; details: read-out: Activity; outline: as §2
HCT-116 = assay: Antiproliferative activity against human HCT116 cells assessed as cell growth at 10 uM; assay type: functional; details: read-out: Activity; outline: as §2
OVCAR-8 = assay: Antiproliferative activity against human OVCAR8 cells assessed as cell growth at 10 uM; assay type: functional; details: read-out: Activity; outline: as §2
[3] = target: Telomerase reverse transcriptase (Homo sapiens) (UniProt O14746); assay: Inhibition of TERT in human H1299 cells assessed as residual transcriptional activity at 10 uM after 24 hrs by SEAP reporter gene assay; values are per cent of control
Telomerase reverse transcriptase (Homo sapiens), sequence (O14746 whole entry): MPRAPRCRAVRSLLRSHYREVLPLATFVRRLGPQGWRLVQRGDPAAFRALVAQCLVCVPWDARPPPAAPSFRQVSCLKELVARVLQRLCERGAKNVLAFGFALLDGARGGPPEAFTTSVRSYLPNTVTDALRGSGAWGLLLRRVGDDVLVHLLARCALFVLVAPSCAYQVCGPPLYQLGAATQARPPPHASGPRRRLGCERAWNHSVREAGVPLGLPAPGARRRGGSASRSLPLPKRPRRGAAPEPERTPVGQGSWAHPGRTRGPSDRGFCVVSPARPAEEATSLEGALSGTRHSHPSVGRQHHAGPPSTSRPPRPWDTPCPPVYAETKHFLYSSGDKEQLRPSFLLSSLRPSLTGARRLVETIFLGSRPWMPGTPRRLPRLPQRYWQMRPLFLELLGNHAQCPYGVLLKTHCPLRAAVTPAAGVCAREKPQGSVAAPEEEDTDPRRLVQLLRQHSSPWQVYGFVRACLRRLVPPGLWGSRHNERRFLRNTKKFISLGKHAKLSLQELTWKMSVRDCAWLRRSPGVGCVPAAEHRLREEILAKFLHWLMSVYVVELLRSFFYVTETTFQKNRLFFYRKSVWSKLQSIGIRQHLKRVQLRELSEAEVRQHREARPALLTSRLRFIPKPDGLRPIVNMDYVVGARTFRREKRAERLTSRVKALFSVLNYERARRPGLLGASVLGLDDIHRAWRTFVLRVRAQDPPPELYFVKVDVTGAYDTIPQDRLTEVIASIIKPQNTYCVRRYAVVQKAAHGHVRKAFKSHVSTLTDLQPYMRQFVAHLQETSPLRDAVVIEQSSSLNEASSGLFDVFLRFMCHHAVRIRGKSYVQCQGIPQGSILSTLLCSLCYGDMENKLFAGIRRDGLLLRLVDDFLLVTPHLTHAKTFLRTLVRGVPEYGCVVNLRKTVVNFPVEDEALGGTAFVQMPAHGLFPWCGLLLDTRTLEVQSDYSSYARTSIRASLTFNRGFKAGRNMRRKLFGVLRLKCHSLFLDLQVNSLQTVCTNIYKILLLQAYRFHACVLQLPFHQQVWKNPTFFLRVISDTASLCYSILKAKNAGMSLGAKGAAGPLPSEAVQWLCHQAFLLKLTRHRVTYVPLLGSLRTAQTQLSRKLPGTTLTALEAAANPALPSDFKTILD

SR = assay: Antiproliferative activity against human SR cells assessed as cell growth at 10 uM; assay type: functional; details: read-out: Activity; outline: as §1
NCI-H226 = assay: Antiproliferative activity against human NCI-H226 cells assessed as cell growth at 10 uM; assay type: functional; details: read-out: Activity; outline: as §2
[4] = Cytotoxicity against human H1299 cells at 10 uM after 48 hrs by MTT assay; assay type: functional; details: NCI-H1299, 48 h; outline: as §3
SK-MEL-2 = assay: Antiproliferative activity against human SK-MEL-2 cells assessed as cell growth at 10 uM; assay type: functional; details: read-out: Activity; outline: as §2
DU-145 = assay: Antiproliferative activity against human DU145 cells assessed as cell growth at 10 uM; assay type: functional; details: read-out: Activity; outline: as §2
SN12C = assay: Antiproliferative activity against human SN12C cells assessed as cell growth at 10 uM; assay type: functional; details: read-out: Activity; outline: as §2
NCI-H322M = assay: Antiproliferative activity against human NCI-H322M cells assessed as cell growth at 10 uM; assay type: functional; details: read-out: Activity; outline: as §2
UACC-62 = assay: Antiproliferative activity against human UACC62 cells assessed as cell growth at 10 uM; assay type: functional; details: read-out: Activity; outline: as §1
HL-60(TB) = assay: Antiproliferative activity against human HL-60(TB) cells assessed as cell growth at 10 uM; assay type: functional; details: read-out: Activity
Outline: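 NCI Developmental Therapeutics Program 60-cell-line one-dose screen at 10^-5 M. Readout is growth percentage of treated cells relative to untreated control cells.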

SW-620 = assay: Antiproliferative activity against human SW620 cells assessed as cell growth at 10 uM; assay type: functional; details: read-out: Activity; outline: as §1
NCI/ADR-RES = assay: Antiproliferative activity against human NCI/ADR-RES cells assessed as cell growth at 10 uM; assay type: functional; details: read-out: Activity; outline: as §2
SNB-75 = assay: Antiproliferative activity against human SNB75 cells assessed as cell growth at 10 uM; assay type: functional; details: read-out: Activity; outline: as §1
K562 = assay: Antiproliferative activity against human K562 cells assessed as cell growth at 10 uM; assay type: functional; details: read-out: Activity; outline: as §2
MDA-MB-231 = assay: Antiproliferative activity against human MDA-MB-231 cells assessed as cell growth at 10 uM; assay type: functional; details: read-out: Activity; outline: as §2
[5] = target: Telomerase reverse transcriptase (Homo sapiens) (UniProt O14746); assay: Inhibition of TERT in human H1299 cells assessed as residual transcriptional activity at 1 uM after 24 hrs by SEAP reporter gene assay; values are per cent of control
EKVX = assay: Antiproliferative activity against human EKVX cells assessed as cell growth at 10 uM; assay type: functional; details: read-out: Activity; outline: as §2
SF-539 = assay: Antiproliferative activity against human SF539 cells assessed as cell growth at 10 uM; assay type: functional; details: read-out: Activity; outline: as §2
SF-268 = assay: Antiproliferative activity against human SF268 cells assessed as cell growth at 10 uM; assay type: functional; details: read-out: Activity; outline: as §2
[6] = target: Telomerase reverse transcriptase (Homo sapiens) (UniProt O14746); assay: Inhibition of telomerase in human H1299 cells up to 100 uM by TRAP assay; assay type: cell-based
Outline: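 PCR-based telomeric repeat amplification protocol (TRAP). The telomerase source was total lysate of H1299 lung cancer cells, with protein measured against BSA standards. Controls were extract without inhibitor and RNase A-treated extract.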

OVCAR-5 = assay: Antiproliferative activity against human OVCAR5 cells assessed as cell growth at 10 uM; assay type: functional; details: read-out: Activity; outline: as §2

O=C1c2ccccc2C(=O)c2c1ccc1nc(-c3ccc(Br)cc3)[nH]c21
growth at 10 µM (T47D): 97.3% | growth at 10 µM (SK-MEL-5): 87.1% | growth at 10 µM (LOX IMVI): 102% | growth at 10 µM (UO-31): 66.2% | growth at 10 µM (NCI-H23): 93.1% | growth at 10 µM (HOP-92): 83.5% | growth at 10 µM (COLO 205): 110% | growth at 10 µM (MOLT-4): 101% | growth at 10 µM (CAKI-1): 86.6% | viability at 100 µM [1]: 20% | growth at 10 µM (U-251): 105% | growth at 10 µM (SF-295): 119% | growth at 10 µM (HT-29): 98.8% | growth at 10 µM (SK-OV-3): 105% | growth at 10 µM [2]: 95.2% | growth at 10 µM (MCF7): 75.3% | growth at 10 µM (ACHN): 91.4% | growth at 10 µM (MDA-MB-435): 110% | growth at 10 µM (NCI-H460): 96.2% | growth at 10 µM (HCC 2998): 98.1% | growth at 10 µM (NCI-H522): 76.5% | growth at 10 µM (HCT-116): 99.6% | growth at 10 µM (OVCAR-8): 96.3% | residual activity [3]: 71% | growth at 10 µM (SR): 92.4% | growth at 10 µM (NCI-H226): 103% | viability at 10 µM [4]: 85% | growth at 10 µM (SK-MEL-2): 72.2% | growth at 10 µM (DU-145): 113% | growth at 10 µM (SN12C): 112% | growth at 10 µM (NCI-H322M): 167% | growth at 10 µM (UACC-62): 105% | growth at 10 µM (HL-60(TB)): 100% | growth at 10 µM (SW-620): 95% | growth at 10 µM (NCI/ADR-RES): 93.7% | growth at 10 µM (SNB-75): 87.3% | growth at 10 µM (K562): 109% | growth at 10 µM (MDA-MB-231): 92.3% | residual activity [5]: 89% | growth at 10 µM (EKVX): 82.7% | growth at 10 µM (SF-539): 103% | growth at 10 µM (SF-268): 106% | inhibition [6]: inactive | growth at 10 µM (OVCAR-5): 93.2%

COc1cc(-c2nc3ccc4c(c3[nH]2)C(=O)c2ccccc2C4=O)ccc1O
growth at 10 µM (T47D): 83.9% | growth at 10 µM (SK-MEL-5): 88.1% | growth at 10 µM (LOX IMVI): 109% | growth at 10 µM (UO-31): 80.7% | growth at 10 µM (NCI-H23): 103% | growth at 10 µM (HOP-92): 120% | growth at 10 µM (COLO 205): 101% | growth at 10 µM (MOLT-4): 96.4% | growth at 10 µM (CAKI-1): 134% | viability at 100 µM [1]: 38% | growth at 10 µM (U-251): 103% | growth at 10 µM (SF-295): 127% | growth at 10 µM (HT-29): 101% | growth at 10 µM (SK-OV-3): 113% | growth at 10 µM [2]: 81% | growth at 10 µM (MCF7): 57.5% | growth at 10 µM (ACHN): 100% | growth at 10 µM (MDA-MB-435): 103% | growth at 10 µM (NCI-H460): 90.1% | growth at 10 µM (HCC 2998): 103% | growth at 10 µM (NCI-H522): 71.5% | growth at 10 µM (HCT-116): 90.4% | growth at 10 µM (OVCAR-8): 93.4% | residual activity [3]: 50% | growth at 10 µM (SR): 73.9% | growth at 10 µM (NCI-H226): 100% | viability at 10 µM [4]: 70% | growth at 10 µM (SK-MEL-2): 82.2% | growth at 10 µM (DU-145): 88.1% | growth at 10 µM (SN12C): 102% | growth at 10 µM (NCI-H322M): 107% | growth at 10 µM (UACC-62): 92.2% | growth at 10 µM (HL-60(TB)): 123% | growth at 10 µM (SW-620): 102% | growth at 10 µM (NCI/ADR-RES): 103% | growth at 10 µM (SNB-75): 86% | growth at 10 µM (K562): 95.5% | growth at 10 µM (MDA-MB-231): 87.9% | residual activity [5]: 85% | growth at 10 µM (EKVX): 89.1% | growth at 10 µM (SF-539): 102% | growth at 10 µM (SF-268): 107% | inhibition [6]: inactive | growth at 10 µM (OVCAR-5): 97.1%
